High-throughput results (PubChem BioAssay)
In the library only some 2.8% were active in any assay of this set; here they are far more common.
AI-2 QS modul: Vibrio harveyi AI-2 quorum sensing modulators, primary screen, JMH597 strain, luminescence/OD600 ratio; actives 0.4% (n = 300,000); Vibrio harveyi JMH597 AI-2 luminescence/OD600 ratio, 9 h; hits give low values; strain lacks LuxN and CqsS sensors; 0 = neutral-control median; activity change, % at 7.5 µM; in the data active = activity change below about -75%, passing the limit was not always enough; inconclusive = no clear call, values can overlap the other calls;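 note: luminescence divided by OD600 gain over 9 h not by final OD600 alone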
T cruzi inh: inhibitors of intracellular T. cruzi growth, primary screen, luminescence, NIH3T3 host cells | T. cruzi beta-gal in NIH3T3, 90 h | inhibition, % (concentration not given with the values) | actives 1.4% (n = 300,000);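 active = mean inhibition across valid replicates above about 55%, limit read from the data; inconclusive = mean below that limit but half or more replicates reach it; inactive = mean below it, under half of replicates reach it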;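 note: signal also drops with host cell toxicity which is not excluded here; 0% = plate median of DMSO wells and 100% = zero luminescence signal; higher percent means less beta-gal luminescence so fewer parasites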
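System: NIH/3T3 fibroblasts plus reporter T. cruzi. Medium: DMEM plus 2% FBS. Probe or stimulus: 5000 reporter trypomastigotes per well. Compound: single 50 nL compound addition per well in DMSO. Incubation: co-culture of at least 90 h after 3 h attachment. Detection: GalScreen β-gal luminescence, detergent lysis, 60 min. Evaluation: parasite load inhibition, %.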
PP1 inh: PP1-alpha phosphatase inhibitors, primary screen, counter-screen for PP5 inhibitor project, biochemical, fluorescence, OMFP substrate, single point; actives 0.9% (n = 320,000); AID 2235, 2010; inhibition, % at 6.7 µM; purified PP1alpha;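 active = inhibition above the mean inhibition of all tested compounds plus 3 SD, computed separately for each screening campaign, cut at about 15% in these data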
Target sequence (P62136 whole entry, looked up): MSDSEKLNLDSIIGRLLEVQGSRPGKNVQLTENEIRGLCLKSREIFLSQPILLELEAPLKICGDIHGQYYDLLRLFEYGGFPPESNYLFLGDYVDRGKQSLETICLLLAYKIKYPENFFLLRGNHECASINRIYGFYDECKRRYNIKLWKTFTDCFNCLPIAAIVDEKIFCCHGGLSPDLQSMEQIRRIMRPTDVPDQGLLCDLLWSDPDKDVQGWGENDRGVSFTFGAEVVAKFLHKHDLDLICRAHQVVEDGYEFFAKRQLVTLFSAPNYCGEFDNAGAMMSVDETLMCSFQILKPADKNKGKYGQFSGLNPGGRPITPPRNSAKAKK
pCIP destab: p/CIP-EGFP fusion destabilizers, primary screen, fluorescence, F442A cells. 16 h. AID 1984, 2009. Q05BA5. actives 0.01% (n = 290,000). decrease of EGFP signal, % at 10 µM;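 active = EGFP signal decrease of at least 30% at 10 µM or well 3 SD below plate mean, unless failing retest; inactive = the rest, including hits failing retest or dose response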
UBC13 inh: UBC13 polyubiquitin chain formation inhibitors, primary screen, biochemical, TR-FRET, uHTS | Ubiquitin-conjugating enzyme E2 N (Homo sapiens), P61088 | inhibition, % at 20 µM | actives 0.47% (n = 330,000) | AID 485273, 2010; in the data active = inhibition above about 45%, passing the limit was not always enough; inconclusive = no clear call, values can overlap the other calls
Target sequence (P61088 whole entry, looked up): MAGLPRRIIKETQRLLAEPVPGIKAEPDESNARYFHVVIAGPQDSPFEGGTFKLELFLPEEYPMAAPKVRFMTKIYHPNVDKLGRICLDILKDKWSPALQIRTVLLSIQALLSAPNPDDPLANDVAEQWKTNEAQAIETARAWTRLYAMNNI
JMH597 growth rt: Vibrio harveyi growth inhibition, confirmation, counter-screen for AI-2 quorum sensing project, JMH597 strain, OD600 absorbance. growth inhibition, % at 7.5 µM. shares compounds with AI-2 QS modul. 9 h; lacks LuxN and CqsS sensors. actives 1% (n = 750);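 active = every replicate shows growth inhibition above 50%; inconclusive = at least half, but not all, replicates pass that cutoff; inactive = fewer than half of replicates pass it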
BB721 const-QS lum: luminescence inhibition in constitutive-on V. harveyi, confirmation, counter-screen for LuxS inhibitor project, strain BB721, luminescence readout | shares compounds with AI-2 QS modul | Vibrio harveyi BB721 luminescence, 9 h | inhibition, % at 7.5 µM | actives 95% (n = 750);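 active = inhibition above about 80% in every replicate, not just on average, limit read from the data; inconclusive = at least half of replicates past the limit, but not all; inactive = fewer than half of replicates past the limit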
BB721 growth rt: growth inhibition of V. harveyi BB721, confirmation, cytotoxicity control for AI-2 quorum sensing inhibitors, strain BB721, absorbance OD600; shares compounds with AI-2 QS modul; Vibrio harveyi BB721 growth, 9 h; growth inhibition, % at 7.5 µM; actives 3% (n = 750);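 active = every replicate shows growth inhibition above 50%; inconclusive = at least half but not all replicates above 50% inhibition; inactive = under half of replicates above 50% inhibition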
AI-2 QS JMH597: Vibrio harveyi AI-2 signaling luminescence modulation – JMH597 strain, confirmation; shares compounds with AI-2 QS modul; inhibition, % at 7.5 µM; Vibrio harveyi JMH597 AI-2 quorum sensing luminescence, 9 h; luxN and CqsS knockout, AI-2 only; actives 97% (n = 750); AID 2736, 2010;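 active = every replicate shows more than 75% inhibition of signal versus neutral control wells; inconclusive = half to three quarters of replicates exceed 75% inhibition; inactive = fewer than half of replicates exceed 75% inhibition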
Starred values were filed as active, the others as inactive; ? = inconclusive; . = not tested or not shown.

SMILES	AI-2 QS modul	T cruzi inh	PP1 inh	pCIP destab	UBC13 inh	JMH597 growth rt	BB721 const-QS lum	BB721 growth rt	AI-2 QS JMH597
c1ccc(Cn2c(-c3ccccc3)nc3nc4ccccc4nc32)cc1	23	28	3	9	17	.	.	.	.
O=C1CC(C(=O)Nc2ccc(Cl)cc2)S/C(=N\N=C\c2ccco2)N1 (stereo unspecified)	12	-5	8	6	-3	.	.	.	.
Cc1ccc(C(=O)c2oc3ccc(Cl)cc3c2NC(=O)CN2CCN(C)CC2)cc1	10	30	4	2	44	.	.	.	.
O=C(Cc1ccc(Cl)cc1)Nc1ccc(S(=O)(=O)Nc2ncccn2)cc1	-92*	-9	-2	-19	-4	17	98*	28	99*
CCCCCC(=O)NC(=S)Nc1cccc(C(C)=O)c1	-95*	12	-1	-17	-7	-14	95*	19	96*
Nn1c(SCc2ccc(Br)cc2)nnc1-c1cccnc1	-86*	-8	-2	3	10	21	95*	11	96*
COc1cc(NC(=O)CSc2cc(C)c3cc(C)cc(C)c3n2)c(C(=O)O)cc1OC	19	-20	1	-8	-11	.	.	.	.
CCOC(=O)c1cccc(NC(=O)C(C)N2C(=O)c3ccccc3C2=O)c1 (stereo unspecified)	-95*	-2	3	-6	-5	11	99*	-1	99*
CCCC1(c2ccccc2)NC(=O)N(CC(=O)Nc2cc(C)ccc2OC)C1=O (stereo unspecified)	23	16	-3	-14	3	.	.	.	.
Cc1ccnc(NC(c2cccnc2)c2ccc3cccnc3c2O)c1 (stereo unspecified)	36	17	12	-9	-9	.	.	.	.
O=C(/C=C/c1ccccc1Cl)NCc1ccccc1	-94*	12	-2	-4	2	4	98*	17	99*
O=C(/C=C/c1cccs1)NCc1ccc2c(c1)OCO2	-90*	-1	0	-9	1	-14	95*	-10	95*
CCOc1ccc(C2NCCc3cc(OC)c(OC)cc32)cc1OC (stereo unspecified)	12	29	-1	-3	3	.	.	.	.
O=C1CCCC(=O)N1c1ccc(Oc2ccc(Cl)cc2)cc1	-84*	-2	-3	11	-5	-18	89*	-38	92*
COc1ccc(C)cc1NC(=O)CN1CCN(S(=O)(=O)c2ccc(Cl)cc2)CC1	65	29	1	-1	-2	.	.	.	.
O=C(Nc1ccc(-c2noc(CCc3ccccc3)n2)cc1)c1ccco1	-81*	9	3	-8	-22	50	91*	93*	93*
c1ccc(Nc2cccc(Nc3ccccc3)c2)cc1	-1	65*	1	-1	2	.	.	.	.
Oc1ccc(C[C@@H]2CNC(=S)N2CCCCC2CCCCC2)cc1	-92*	33	2	-21	17	1	92*	-20	96*
CSc1nc(C(C)C)ccc1CNC(=O)CC(C)c1ccccc1 (stereo unspecified)	-12	19	3	-4	2	.	.	.	.
O=c1c2c([nH]n1-c1ccccc1)CCSC2	30	-5	3	0	-6	.	.	.	.
